Test results published in ChEMBL document CHEMBL1131591, “2-Fluoro-4-pyridinylmethyl analogues of linopirdine as orally active acetylcholine release-enhancing agents with good efficacy and duration of action” (J Med Chem, 1998).

Key:
Rattus norvegicus [1] = species on record: Rattus norvegicus; test: Compound was tested in vitro for its ability to enhance the K+-stimulated release of [3H]acetylcholine from rat hippocampal slices preloaded with [3H]-Choline.; assay type: functional; settings: Hippocampus
Method in brief: (§1)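 Superfused rat hippocampal slices preloaded with [3H]choline. Release evoked for 4 min at two points (S1, S2) by raising K+ in the medium to 25 mM. Compound added after S1 and kept in the medium through S2. Enhancement taken as the S2/S1 ratio, expressed as percent of control (control = 100%). EC50 taken as the concentration giving 50% of the compound's peak efficacy. At least three determinations per point.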

Rattus norvegicus [2] = species on record: Rattus norvegicus; test: Compound was tested in vitro for its ability to enhance the K+-stimulated release of [3H]acetylcholine from rat hippocampal slices preloaded with [3H]choline at 10 uM; assay type: functional, Hippocampus; method in brief: as §1
Rattus norvegicus [3] = test: Compound was tested in vivo for microdialysis ACh release after peroral administration of 10 mg/kg methocel; assay type: functional; settings: route oral
Method in brief: (§2)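 Freely moving rats under brain microdialysis. Dialysate injected onto HPLC every 20 min to measure ACh. Compound or vehicle given orally after the fourth 20-min collection, usually 14 collections in total. Vehicle was water or a suspension in […] methocel in water, bead-milled overnight. Peak reported as percent increase over baseline (control = 0). Duration is the number of consecutive minutes at significance.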

Rattus norvegicus [4] = test: Compound was tested in vivo for microdialysis ACh release after peroral administration of 5 mg/kg suspended in water; assay type: functional; settings: route oral; method in brief: as §2
Rattus norvegicus [5] = test: Compound was tested in vivo for microdialysis ACh release after peroral administration of 10 mg/kg water at the duration of >40 minutes; assay type: functional; settings: route oral; method in brief: as §2
Rattus norvegicus [6] = species on record: Rattus norvegicus; test: Compound was tested in vitro for its ability to enhance the K+-stimulated release of [3H]acetylcholine from rat hippocampal slices preloaded with [3H]choline at 3 uM; assay type: functional, Hippocampus; method in brief: as §1
Rattus norvegicus [7] = test: Compound was tested in vivo for microdialysis ACh release after peroral administration of 1 mg/kg methocel at the duration of >120 minutes; assay type: functional; settings: route oral; method in brief: as §2
Rattus norvegicus [8] = test: Compound was tested in vivo for microdialysis ACh release after peroral administration of 0.5 mg/kg suspended in methocel; assay type: functional; settings: route oral; method in brief: as §2
Rattus norvegicus [9] = test: Compound was tested in vivo for microdialysis ACh release after peroral administration of 5 mg/kg methocel at the duration of >80 minutes; assay type: functional; settings: route oral; method in brief: as §2
Rattus norvegicus [10] = test: Compound was tested in vivo for microdialysis ACh release after peroral administration of 1 mg/kg suspended in methocel at the duration of 120 minutes; assay type: functional; settings: route oral; method in brief: as §2
Rattus norvegicus [11] = species on record: Rattus norvegicus; test: Compound was tested in vitro for its ability to enhance the K+-stimulated release of [3H]acetylcholine from rat hippocampal slices preloaded with [3H]-Choline at 1 uM; assay type: functional, Hippocampus; method in brief: as §1
Rattus norvegicus [12] = test: Compound was tested in vivo for microdialysis ACh release after peroral administration of 5 mg/kg methocel at the duration of 100 minutes; assay type: functional; settings: route oral; method in brief: as §2
Rattus norvegicus [13] = test: Compound was tested in vivo for microdialysis ACh release after peroral administration of 5 mg/kg suspended in water at the duration of 20 minutes; assay type: functional; settings: route oral; method in brief: as §2
Rattus norvegicus [14] = test: Compound was tested in vivo for microdialysis ACh release after peroral administration of 10 mg/kg suspended in methocel at the duration of 80 minutes; assay type: functional; settings: route oral; method in brief: as §2
Rattus norvegicus [15] = test: Compound was tested in vivo for microdialysis ACh release after peroral administration of 20 mg/kg methocel at the duration of 140 minutes; assay type: functional; settings: route oral; method in brief: as §2
Rattus norvegicus [16] = test: Compound was tested in vivo for microdialysis ACh release after peroral administration of 10 mg/kg water at the duration of 100 minutes; assay type: functional; settings: route oral; method in brief: as §2

O=C1N(c2ccccc2)c2ccccc2C1(Cc1ccnc(F)c1)Cc1ccnc(F)c1
EC50 (Rattus norvegicus [1]): 15200 nM | Control (Rattus norvegicus [2]): 326% | Increase over control (Rattus norvegicus [3]): 44%

Fc1cc(CC2(Cc3ccncc3)c3ccccc3-c3ncccc32)ccn1 (configuration not stated)
Increase over control (Rattus norvegicus [4]): 47% | Increase over control (Rattus norvegicus [5]): 52% | EC50 (Rattus norvegicus [1]): 1080 nM | Control (Rattus norvegicus [2]): 317%

O=C1N(c2ccccc2)c2ccccc2C1(Cc1ccncc1)Cc1ccnc(F)c1 (configuration not stated)
EC50 (Rattus norvegicus [1]): 10000 nM | Control (Rattus norvegicus [2]): 433% | Increase over control (Rattus norvegicus [3]): 27%

O=C1c2ccccc2C(Cc2ccnc(F)c2)(Cc2ccnc(F)c2)c2ccccc21
Control (Rattus norvegicus [6]): 413% | Increase over control (Rattus norvegicus [7]): 115% | Increase over control (Rattus norvegicus [8]): 40% | EC50 (Rattus norvegicus [1]): 830 nM

Fc1cc(CC2(Cc3ccnc(F)c3)c3ccccc3-c3ncccc32)ccn1
Control (Rattus norvegicus [6]): 440% | Increase over control (Rattus norvegicus [9]): 201% | EC50 (Rattus norvegicus [1]): 1600 nM | Increase over control (Rattus norvegicus [10]): 74%

O=C1c2ccccc2C(Cc2ccncc2)(Cc2ccnc(F)c2)c2ccccc21
EC50 (Rattus norvegicus [1]): 410 nM | Control (Rattus norvegicus [11]): 452% | Increase over control (Rattus norvegicus [12]): 75%

O=C1N(c2ccccc2)c2ccccc2C1(Cc1ccncc1)Cc1ccncc1 [LINOPIRDINE]
Increase over control (Rattus norvegicus [13]): 50% | EC50 (Rattus norvegicus [1]): 4500 nM | Increase over control (Rattus norvegicus [14]): 65% | Increase over control (Rattus norvegicus [15]): 117% | Control (Rattus norvegicus [2]): 337%

c1ccc2c(c1)-c1ncccc1C2(Cc1ccncc1)Cc1ccncc1
EC50 (Rattus norvegicus [1]): 4120 nM | Control (Rattus norvegicus [2]): 725%

O=C1c2ccccc2C(Cc2ccncc2)(Cc2ccncc2)c2ccccc21
Increase over control (Rattus norvegicus [4]): 18% | EC50 (Rattus norvegicus [1]): 450 nM | Increase over control (Rattus norvegicus [16]): 127% | Control (Rattus norvegicus [2]): 600%
